The values that follow come from ChEMBL document CHEMBL3124940, “Design, synthesis and biological evaluation of D-ring opened galantamine analogs as multifunctional anti-Alzheimer agents” (Eur J Med Chem, 2014).

Series [1] concerns Rattus norvegicus. As to the kind of experiment: Antialzheimer activity in Wistar rat scopolamine-induced cognition impairment model assessed as decrease in amount of errors plus baits not found during exploration at 1 umol/100 g body weight, ip treated for 5 mins prior to scopolamine-challenge measured after 20 to 120 mins by eight-arm radial maze test. The format is functional, organism-based. Put shortly: (§1)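 Female 60-day-old Wistar rats (Han:Wist) trained in an eight-arm radial maze to error-free trials under 60 s on three consecutive days; each animal served as its own control. Test agent given i.p. in saline 5 min before scopolamine (0.05 mg/100 g b. wt., i.p. in saline). Errors plus baits not found after 10 min, and total searching time, recorded before and 20, 60, 120 min after scopolamine; n = 14, mean ± SEM.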

A further series has as its target Acetylcholinesterase (Electrophorus electricus, UniProt O42275). Briefly: Inhibition of electric eel AChE using acetylthiocholine iodide as substrate preincubated for 5 mins followed by substrate addition measured after 5 mins by Ellman's method.
A further series has as its target Cholinesterase (Equus caballus, UniProt P81908). As to the kind of experiment: Inhibition of equine serum BChE using butyrylthiocholine iodide as substrate preincubated for 5 mins followed by substrate addition measured after 5 mins by Ellman's method. Put shortly:
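Ellman's method with equine serum BChE and butyrylthiocholine iodide; DTNB read-out at 412 nm, 25 °C. Phosphate buffer pH 8.0. At least five concentrations (normally 10^-4 to 10^-9 M), each in triplicate, to build the inhibition curve. Data are means of at least three determinations.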

Series [2] in a line: Selectivity ratio of IC50 for electric eel AChE to IC50 for equine serum BChE. Summed up: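 AChE is electric eel Type VI-S with acetylthiocholine; BChE is equine serum with butyrylthiocholine. At least five concentrations, each in triplicate. Ratio = IC50(AChE)/IC50(BChE).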
The nature of series [3]: Induction of nitric oxide release in PBS at 100 uM at pH 7.4 after 24 hrs by Griess method relative to control. The class given is physicochemical. Conditions: buffer, pH 7.4, 24 h. Summed up:
(§2)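 Test compound at 100 µM in phosphate buffer pH 7.4, alone or with 90 µL rat serum added, incubated 37 °C for 24 h. Griess reagent added, then 30 min at 37 °C with gentle shaking; absorbance read at 540 nm and blank-corrected. Nitrite quantified against an NaNO2 calibration curve and expressed as % of a theoretical 1 mol NO per mol nitrate; n = 3.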

Series [4] in a line: Induction of nitric oxide release in PBS at 100 uM at pH 7.4 after 24 hrs by Griess method in presence of rat serum. The class given is physicochemical. Conditions: pH 7.4, 24 h. Put shortly:
as §2

The subject of series [5] is Rattus norvegicus. Briefly: Toxicity in Wistar rat assessed as change in movement at 1 umol/100 g body weight, ip. The format is organism-based. Conditions: in vivo.
Series [6] has as its system Rattus norvegicus. Briefly: Antialzheimer activity in Wistar rat scopolamine-induced cognition impairment model assessed as total exploration time at 1 umol/100 g body weight, ip treated for 5 mins prior to scopolamine-challenge by eight-arm radial maze test relative to control. The format is functional. Summed up:
as §1

Series [7] deals with Rattus norvegicus. Briefly: Toxicity in Wistar rat scopolamine-induced cognition impairment model assessed as change in movement at 1 umol/100 g body weight, ip. The class given is organism-based. The note with it: in vivo. Put shortly:
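60-day-old female Wistar rats were trained in an eight-arm radial maze to no errors in under 60 s on 3 consecutive days; each rat served as its own control. Compound in saline was given i.p., then scopolamine (0.05 mg/100 g, saline, i.p.) 5 min later. Errors plus baits not found after 10 min and total searching time were recorded before and 20, 60 and 120 min after scopolamine; n = 14, mean ± SEM.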

Series [8] deals with Amyloid-beta precursor protein (Homo sapiens) (UniProt P05067). As to the kind of experiment: Inhibition of amyloid beta (1 to 42) aggregation (unknown origin) at 5 to 100 uM after 1 hr by thioflavin T fluorescence assay. Put shortly: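 Aβ42 stock 200 μM in DMSO, centrifuged 12,000 rpm 10 min; supernatant used. ThT in 50 mM glycine-NaOH pH 8.5 then added. Fluorescence read at ex 430 / em 488 nm. Curcumin as positive control.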

A further series has as its system PC-12. Briefly: Neuroprotective activity in rat PC12 cells assessed as decrease in amyloid beta (1 to 42)-induced cytotoxicity at 0.08 to 10 uM after 24 hrs by MTT assay. The format is functional, cell-based. Put shortly:
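PC12 cells grown in F-12 with 10% FBS, 37 °C, 5% CO2. Seeded at 2000 cells/well for 24 h. Aβ42 pretreated with HFIP, then brought to 100 μM in medium and held at 4 °C for 24 h. Compound (final […]–10 μM, DMSO <0.5%) given with Aβ42 (final 5 μM) for 24 h. MTT 4 h, formazan read at 540 nm. Expressed as % of control; three independent trials, mean ± SEM.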

The source made the active and inactive calls. The rule behind the calls is not given here.

Chain of Cholinesterase (P81908 whole entry): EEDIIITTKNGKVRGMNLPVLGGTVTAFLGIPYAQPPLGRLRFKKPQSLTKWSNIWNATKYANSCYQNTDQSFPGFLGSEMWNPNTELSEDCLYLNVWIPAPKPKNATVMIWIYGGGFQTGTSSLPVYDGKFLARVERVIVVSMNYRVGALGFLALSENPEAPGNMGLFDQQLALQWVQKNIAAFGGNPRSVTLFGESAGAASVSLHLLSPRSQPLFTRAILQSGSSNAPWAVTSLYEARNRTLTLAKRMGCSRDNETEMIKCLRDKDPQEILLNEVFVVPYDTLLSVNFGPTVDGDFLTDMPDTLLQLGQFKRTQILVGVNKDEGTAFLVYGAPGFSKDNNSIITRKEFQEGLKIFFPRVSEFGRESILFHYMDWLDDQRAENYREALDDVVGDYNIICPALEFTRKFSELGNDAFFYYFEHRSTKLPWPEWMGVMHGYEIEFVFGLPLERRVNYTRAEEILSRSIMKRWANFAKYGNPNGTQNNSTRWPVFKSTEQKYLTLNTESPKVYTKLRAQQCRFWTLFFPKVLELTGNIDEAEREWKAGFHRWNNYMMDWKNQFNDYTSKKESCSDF
Chain of Acetylcholinesterase (O42275 whole entry): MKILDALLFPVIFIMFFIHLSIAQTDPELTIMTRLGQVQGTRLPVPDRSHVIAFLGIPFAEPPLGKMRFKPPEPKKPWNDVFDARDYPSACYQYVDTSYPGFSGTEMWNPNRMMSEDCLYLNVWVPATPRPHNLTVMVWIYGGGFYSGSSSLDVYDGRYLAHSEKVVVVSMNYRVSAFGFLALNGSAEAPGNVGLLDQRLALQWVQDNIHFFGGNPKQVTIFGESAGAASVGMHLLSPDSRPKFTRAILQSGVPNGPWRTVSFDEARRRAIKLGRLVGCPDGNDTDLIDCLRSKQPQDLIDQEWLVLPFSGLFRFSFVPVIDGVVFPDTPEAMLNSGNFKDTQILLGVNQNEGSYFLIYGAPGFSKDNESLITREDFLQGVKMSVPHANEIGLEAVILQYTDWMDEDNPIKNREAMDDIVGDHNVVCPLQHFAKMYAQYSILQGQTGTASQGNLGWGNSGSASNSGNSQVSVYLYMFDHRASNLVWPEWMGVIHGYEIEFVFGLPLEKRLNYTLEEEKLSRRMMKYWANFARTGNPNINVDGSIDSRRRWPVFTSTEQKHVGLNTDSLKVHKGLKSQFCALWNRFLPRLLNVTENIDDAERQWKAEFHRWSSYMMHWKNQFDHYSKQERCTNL
Chain of Amyloid-beta precursor protein (Homo sapiens) (P05067 whole entry): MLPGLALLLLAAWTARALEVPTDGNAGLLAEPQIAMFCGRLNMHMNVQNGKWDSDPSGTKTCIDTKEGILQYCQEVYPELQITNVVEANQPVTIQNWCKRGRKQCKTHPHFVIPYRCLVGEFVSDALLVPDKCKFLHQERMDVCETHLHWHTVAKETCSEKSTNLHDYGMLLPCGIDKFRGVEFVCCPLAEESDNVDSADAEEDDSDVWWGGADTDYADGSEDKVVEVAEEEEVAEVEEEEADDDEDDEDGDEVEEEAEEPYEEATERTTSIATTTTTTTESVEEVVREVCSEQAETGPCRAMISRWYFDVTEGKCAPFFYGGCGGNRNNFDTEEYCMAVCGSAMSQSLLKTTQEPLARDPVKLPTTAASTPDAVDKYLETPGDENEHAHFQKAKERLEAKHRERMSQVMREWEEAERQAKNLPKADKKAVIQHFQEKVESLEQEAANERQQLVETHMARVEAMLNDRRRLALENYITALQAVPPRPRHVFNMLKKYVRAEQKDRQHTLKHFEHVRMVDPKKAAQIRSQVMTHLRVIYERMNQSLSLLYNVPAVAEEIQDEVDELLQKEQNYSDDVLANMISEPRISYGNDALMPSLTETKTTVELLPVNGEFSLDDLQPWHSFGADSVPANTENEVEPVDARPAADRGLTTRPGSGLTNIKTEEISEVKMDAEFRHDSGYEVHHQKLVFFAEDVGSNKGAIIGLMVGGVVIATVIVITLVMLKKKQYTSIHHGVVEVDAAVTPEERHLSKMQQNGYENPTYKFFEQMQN

In the case of `COc1ccc2c(c1)[nH]c1cccc(CN(C(=O)CCO[N+](=O)[O-])C(C)C)c12`, the outcome with Rattus norvegicus [1] was Active. Besides, the results for the IC50 against Acetylcholinesterase and on Cholinesterase were 2210 nM and 2500 nM, respectively. In addition, in series [2], the Ratio IC50 stood at 0.88. In addition, the Activity in series [3] is reported as 4.8%; in series [4], “Active”; in the series on Rattus norvegicus [5], “Non-toxic”; with Rattus norvegicus [7] it was “Non-toxic”. In addition, in the series with Rattus norvegicus [6], the Time was 107 s.

In the case of `COc1ccc2c3c1O[C@H]1C[C@@H](O)C=C[C@@]31CCN(C)C2`, the result in the series with Rattus norvegicus [1], in the series with PC-12 and with Rattus norvegicus [6] was inactive. For the same compound, the inhibition result in series [8] was “inactive”.
